Converted amounts (≈) assume the structure as drawn.

The record followed here is ChEMBL document CHEMBL1141246, “Transformations of manool. tri- and tetracyclic norditerpenoids with in vitro activity against Plasmodium falciparum” (J Nat Prod, 2007).

One series concerns Plasmodium falciparum. Briefly: Antiparasitic activity against Plasmodium falciparum 3D7 after 48 hrs. The class given is functional, organism-based. The note with it: 3D7, 48 h. Put shortly: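 P. falciparum 3D7 cultures diluted with fresh medium and erythrocytes to 2% parasitemia, 2% hematocrit. Serial compound dilutions added and plates held 48 h at 37 °C. Viability read as parasite lactate dehydrogenase activity, relative to solvent controls with 0.5% DMSO.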

A short description of series [1]: Hemolytic activity in human erythrocytes at 100 ug/mL after 48 hrs relative to 0.2% saponin. The class given is ADME, cell-based, Erythrocyte. To be noted: read-out: Activity. An outline of the steps:
(§1)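 Uninfected normal erythrocytes at 2% hematocrit incubated 48 h with compound dilutions in duplicate plates. Cells pelleted at 200g for 3 min, and hemoglobin in the supernatant read by absorbance at 405 nm. Percent hemolysis calculated against 0.2% saponin.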

Series [2] is described as follows: Effect on erythrocyte shape in human erythrocytes assessed as stomatocytes at 100 ug/mL after 48 hrs. The class given is ADME, cell-based. An outline of the steps: (§2)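 Fresh erythrocytes at 2% hematocrit incubated 48 h in parasite culture medium alone or with compound. Suspensions then wet-mounted under coverslips and examined at once by phase-contrast microscopy with a 100× oil objective; Giemsa-stained thin smears were also examined. Percent stomatocytes, echinocytes and knizocytes scored using shape definitions of Lim et al.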

A short description of series [3]: Effect on erythrocyte shape in human erythrocytes assessed as stomatocytes at 50 ug/mL after 48 hrs. The series is classed as ADME, cell-based. Put shortly: as §2
Series [4] is described as follows: Effect on erythrocyte shape in human erythrocytes assessed as echinocytes at 100 ug/mL after 48 hrs. The class given is ADME, cell-based. Put shortly: as §2
The nature of series [5]: Effect on erythrocyte shape in human erythrocytes assessed as echinocytes at 50 ug/mL after 48 hrs. The class given is ADME, cell-based. An outline of the steps:
as §2

A short description of series [6]: Hemolytic activity in human erythrocytes at 200 ug/mL after 48 hrs relative to 0.2% saponin. The series is classed as ADME, cell-based, Erythrocyte. To be noted: read-out: Activity. An outline of the steps: as §1
A short description of series [7]: Effect on erythrocyte shape in human erythrocytes assessed as […] and stomatocytes at 100 ug/mL after 48 hrs. The series is classed as ADME, cell-based. An outline of the steps:
as §2

As for `C=C[C@@]1(C)CCC2=C(CC[C@H]3C(C)(C)[C@@H](O)CC[C@]23C)C1`, the IC50 – broadly, the concentration needed to halve the response being measured – with Plasmodium falciparum amounted to 7 µg/mL (≈ 24.3 µM).

Compound `C=C[C@@]1(C)CCC2[C@@](O)(CC[C@H]3C(C)(C)[C@@H](O)CC[C@]23C)C1` (stereo partly specified) registered a half-maximal inhibitory concentration (IC50) with Plasmodium falciparum of 7 µg/mL (≈ 22.8 µM).

Compound `C=C[C@]1(C)C=C2CC[C@H]3C(C)(CO)[C@@H](O)CC[C@]3(C)[C@H]2CC1` (stereo partly specified) displayed a half-maximal inhibitory concentration (IC50) with Plasmodium falciparum of 7 µg/mL (≈ 23 µM).

In the series with Plasmodium falciparum, `C=C[C@@]1(C)CCC2=C(C1)C(=O)C[C@H]1C(C)(CO)[C@@H](O)CC[C@]21C` (stereo partly specified) had an IC50 of 7 µg/mL (≈ 22 µM).

Turning to `CCOC(=O)/C=C1\CC[C@H]2[C@@](O)(CC[C@H]3C(C)(C)CCC[C@@]32C)C1`, in series [1], the hemolysis at 48 h, 100 ug/mL was found to be 3%. For the same compound, the Activity in series [2] was determined as 8%; in series [3], 2%; in series [4], 0%; in series [5], 2%. In the series on Plasmodium falciparum, this compound came in with an IC50 of 5.7 µg/mL (≈ 17 µM). Further, in series [6], the hemolysis at 48 h, 200 ug/mL turned out to be 17%.

As to `CCOC(=O)/C=C1/CC[C@H]2[C@@](O)(CC[C@H]3C(C)(C)CCC[C@@]32C)C1`, in series [1], the hemolysis at 48 h, 100 ug/mL was found to be 9%. The Activity in series [3] is recorded as 11%; in series [4], 0%; in series [5], 0%; in series [7] it was 17%. For the same compound, in the series on Plasmodium falciparum, the IC50 turned out to be 3.9 µg/mL (≈ 11.7 µM). In addition, the hemolysis at 48 h, 200 ug/mL in series [6] amounted to 34%.

Consider `CC1(C)CCC[C@@]2(C)[C@H]1CC[C@@]1(O)C/C(=C\CO)CC[C@@H]12`, for which, in series [1], the hemolysis at 48 h, 100 ug/mL amounted to 2%. The Activity in series [2] was found to be 64%; in series [3], 5%; in series [4], 0%; in series [5] it was 1%. This compound also showed an IC50 in the series with Plasmodium falciparum of 10.6 µg/mL (≈ 36.2 µM). For the same compound, in series [6], the hemolysis at 48 h, 200 ug/mL stood at 102%.

Turning to `CCO[C@@]12CC[C@H]3[C@@](CC[C@H]4C(C)(C)CCC[C@@]43C)(C1)OC(=O)C2`, the hemolysis at 48 h, 100 ug/mL in series [1] turned out to be 0%. Also, the Activity in series [2] came to 0%; in series [3], 1%; in series [4], 9%; in series [5] it was 2%. In the series with Plasmodium falciparum, this compound gave a half-maximal inhibitory concentration (IC50) of 19.6 µg/mL (≈ 58.6 µM). Moreover, in series [6], the hemolysis at 48 h, 200 ug/mL amounted to 0%.

`C=C[C@@]1(O)CC[C@H]2[C@@](O)(CC[C@H]3C(C)(C)CCC[C@@]32C)C1`: the hemolysis at 48 h, 100 ug/mL in series [1] came to 0.6%. Further, the Activity in series [2] stood at 1%; in series [3] it was 1%; in series [4] it was 2%; in series [5], 3%. For the same compound, half-maximal inhibition with Plasmodium falciparum (IC50) was put at 10.7 µg/mL (≈ 36.6 µM). The hemolysis at 48 h, 200 ug/mL in series [6] amounted to 0.2%.

For the compound `CC1(C)CCC[C@@]2(C)[C@H]1CC[C@@]1(O)CC(CCO)CC[C@@H]12` (stereo partly specified), in series [1], the hemolysis at 48 h, 100 ug/mL was found to be 0%. Moreover, the Activity in series [2] is listed as 3%; in series [3], 1%; in series [4], 2%; in series [5], 3%. The IC50 in the series on Plasmodium falciparum came out at 13.3 µg/mL (≈ 45.2 µM). Moreover, the hemolysis at 48 h, 200 ug/mL in series [6] worked out at 5%.
